# Results from ChEMBL document CHEMBL1949664, “Epiminocyclohepta[b]indole analogs as 5-HT6 antagonists” (Bioorg Med Chem Lett, 2012).
# How the values were obtained:
# [1] = target: T1, 5-hydroxytryptamine receptor 6 (Homo sapiens, UniProt P50406); experiment: Agonist activity at human 5-HT6 serotonin receptor expressed in CHO-1 cells assessed as cAMP production relative to 5-hydroxytryptamine; format: functional, cell-based; parameters: concentration or dose not given beside the values
# [2] = (§1) Stability in rat liver microsomes assessed as compound remaining after 1 hr; format: ADME, Microsome; details: liver microsomes, read-out: Stability
# Method in brief: (§2)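 Rat liver microsomes; percent parent compound remaining after 1 h incubation.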
# [3] = (§3) Stability in human liver microsomes assessed as compound remaining after 1 hr; format: ADME, Microsome; details: liver microsomes, read-out: Stability
# Method in brief: (§4)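 Human liver microsomes; percent parent compound remaining after 1 h incubation.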
# [4] = (§5) Permeability from apical to basolateral side of human Caco2 cells; format: ADME, cell-based; details: caco-2, read-out: permeability
# Method in brief: (§6)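 Caco-2 monolayers; apical-to-basolateral flux reported as ×10^-6 cm/s.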
# [5] = system: Liver microsomes; experiment: as §1; format: ADME, Microsome; details: microsomes, 1 h; method in brief: as §2
# [6] = system: Liver microsomes; experiment: as §3; format: ADME, Microsome; details: microsomes, 1 h; method in brief: as §4
# [7] = species: Rattus norvegicus; experiment: Ex vivo 5-HT6 serotonin receptor occupancy in Sprague-Dawley rat brain after 6 hrs using [125I][…] by autoradiography; format: functional, organism-based
# Method in brief: (§7)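 Sprague Dawley rats dosed at 10, 30 or 90 mg/kg, brains taken at 6 or 24 h. Caudate putamen sections incubated with [125I]SB258585 alone (total) or plus methiothepin (non-specific); β-imager read-out. Two determinations per animal, 5 animals per dose group; specific binding expressed relative to vehicle controls.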
# [8] = system: Caco-2; experiment: (§8) Efflux ratio of permeability from basolateral to apical side over apical to basolateral side in human Caco2 cells; format: ADME, cell-based
# [9] = system: Caco-2; experiment: as §5; format: ADME, cell-based; method in brief: as §6
# [10] = target: T1, 5-hydroxytryptamine receptor 6; experiment: Displacement of [3H]LSD from human 5-HT6 serotonin receptor by scintillation proximity assay
# [11] = Cmax (0 to 6 hrs) in Sprague-Dawley rat at 30 mg/kg, po; format: ADME, organism-based; parameters: dose 30 mg/kg, route oral; details: in vivo
# [12] = Tmax (0 to 6 hrs) in Sprague-Dawley rat at 30 mg/kg, po; format: ADME, organism-based; parameters: dose 30 mg/kg, route oral; details: in vivo
# [13] = target: T1, 5-hydroxytryptamine receptor 6; experiment: Antagonist activity at human 5-HT6 serotonin receptor expressed in CHO-1 cells assessed as inhibition of 5-hydroxytryptamine-induced cAMP production; format: functional, cell-based
# [14] = as §8; format: ADME, cell-based; details: caco-2
# [15] = Half life in Sprague-Dawley rat at 10 mg/kg, po; format: ADME, organism-based; parameters: dose 10 mg/kg, route oral; details: in vivo
# [16] = Oral bioavailability in Sprague-Dawley rat at 2 mg/kg; format: ADME, organism-based; details: in vivo
# [17] = system: Rattus norvegicus; experiment: Ex vivo 5-HT6 serotonin receptor occupancy in Sprague-Dawley rat brain at 30 mg/kg after 24 hrs using [125I][…] by autoradiography; format: functional; method in brief: as §7
# [18] = Cmax in Sprague-Dawley rat at 10 mg/kg, po; format: ADME, organism-based; parameters: dose 10 mg/kg, route oral; details: in vivo
# [19] = Clearance in Sprague-Dawley rat at 2 mg/kg, iv; format: ADME, organism-based; parameters: dose 2 mg/kg, route intravenous; details: in vivo
# [20] = system: Rattus norvegicus; experiment: Ex vivo 5-HT6 serotonin receptor occupancy in Sprague-Dawley rat brain at 90 mg/kg after 6 hrs using [125I][…] by autoradiography; format: functional; method in brief: as §7
# [21] = Ratio of drug level in brain to plasma in Sprague-Dawley rat at 10 mg/kg, po after 6 hrs; format: ADME, organism-based; parameters: dose 10 mg/kg, route oral; details: read-out: BPR
# [22] = system: Rattus norvegicus; experiment: Ex vivo 5-HT6 serotonin receptor occupancy in Sprague-Dawley rat brain at 90 mg/kg after 24 hrs using [125I][…] by autoradiography; format: functional; method in brief: as §7
# [23] = AUC (0 to infinity) in Sprague-Dawley rat at 10 mg/kg, po; format: ADME, organism-based; parameters: time infinity, dose 10 mg/kg, route oral; details: plasma
# [24] = Tmax in Sprague-Dawley rat at 10 mg/kg, po; format: ADME, organism-based; parameters: dose 10 mg/kg, route oral; details: in vivo
# [25] = system: Rattus norvegicus; experiment: Ex vivo 5-HT6 serotonin receptor occupancy in Sprague-Dawley rat brain at 10 mg/kg after 24 hrs using [125I][…] by autoradiography; format: functional; method in brief: as §7
# [26] = Oral bioavailability in Sprague-Dawley rat at 10 mg/kg; format: ADME, organism-based; details: in vivo
# [27] = system: Rattus norvegicus; experiment: Ex vivo 5-HT6 serotonin receptor occupancy in Sprague-Dawley rat brain at 10 mg/kg after 6 hrs using [125I][…] by autoradiography; format: functional; method in brief: as §7
# [28] = Volume of distribution at steady state in Sprague-Dawley rat at 2 mg/kg, iv; format: ADME, organism-based; parameters: dose 2 mg/kg, route intravenous; details: in vivo, read-out: Vdss
# [29] = system: Rattus norvegicus; experiment: Ex vivo 5-HT6 serotonin receptor occupancy in Sprague-Dawley rat brain at 30 mg/kg after 6 hrs using [125I][…] by autoradiography; format: functional; method in brief: as §7
# T1 sequence (P50406 whole entry): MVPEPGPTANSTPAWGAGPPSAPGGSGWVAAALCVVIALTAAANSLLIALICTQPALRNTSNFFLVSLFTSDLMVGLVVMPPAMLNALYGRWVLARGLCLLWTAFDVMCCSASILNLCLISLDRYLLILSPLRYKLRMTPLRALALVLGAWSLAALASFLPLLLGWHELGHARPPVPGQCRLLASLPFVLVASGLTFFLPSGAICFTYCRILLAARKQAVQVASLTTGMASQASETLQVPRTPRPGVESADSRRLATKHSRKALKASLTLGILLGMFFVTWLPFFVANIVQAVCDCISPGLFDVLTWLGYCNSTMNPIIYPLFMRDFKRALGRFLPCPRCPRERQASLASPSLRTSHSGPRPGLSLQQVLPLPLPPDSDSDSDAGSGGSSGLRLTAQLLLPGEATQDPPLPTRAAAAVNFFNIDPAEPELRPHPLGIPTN
smiles,measurement,setting,value
"Cn1c2c(c3cc(S(=O)(=O)c4csc5ccccc45)ccc31)C1CCC(C2)N1 (single isomer, unassigned) [listing 1 of 2 here]",Activity,[1],< 15%
"Cn1c2c(c3cc(S(=O)(=O)c4ccc5[nH]ccc5c4)ccc31)C1CCC(C2)N1 (single isomer, unassigned; (-)) [listing 1 of 2 here]",remaining at 1 h,[2],77%
same,remaining at 1 h,[3],89%
same,Papp A→B,[4],0.55 ×10⁻⁶ cm/s
"Cn1c2c(c3cc(S(=O)(=O)c4ccc5[nH]ccc5c4)ccc31)C1CCC(C2)N1 (single isomer, unassigned; (+)) [listing 1 of 2 here]",Stability,[5],91%
same,Stability,[6],99%
"Cn1c2c(c3cc(S(=O)(=O)n4ccc5ccccc54)ccc31)C1CCC(C2)N1 (single isomer, unassigned; (-)) [listing 1 of 2 here]",remaining at 1 h,[2],88%
same,remaining at 1 h,[3],82%
same,Papp A→B,[4],15 ×10⁻⁶ cm/s
"Cn1c2c(c3cc(S(=O)(=O)c4c[nH]c5ccccc45)ccc31)C1CCC(C2)N1 (single isomer, unassigned; (+)) [listing 1 of 2 here]",Activity,[1],< 15%
"Cn1c2c(c3cc(S(=O)(=O)c4cccc(C(F)(F)F)c4)ccc31)C1CCC(C2)N1 (single isomer, unassigned; (+)) [listing 1 of 2 here]",Activity,[7],Dose-dependent effect
same,Activity,[1],< 15%
"Cn1c2c(c3cc(S(=O)(=O)c4cccc(Cl)c4)ccc31)C1CCC(C2)N1 (single isomer, unassigned; (+)) [listing 1 of 2 here]",Stability,[5],72%
same,Ratio,[8],4.4
same,Stability,[6],93%
same,permeability,[9],8.55 ×10⁻⁶ cm/s
Cn1c2c(c3cccc(S(=O)(=O)c4ccccc4)c31)C1CCC(C2)N1 (racemic),Ki,[10],814 nM
Cn1c2c(c3cc(S(=O)(=O)n4cccc4)ccc31)C1CCC(C2)N1 (racemic),Ki,[10],32 nM
"Cn1c2c(c3cc(S(=O)(=O)c4ccccc4)ccc31)C1CCC(C2)N1 (single isomer, unassigned; (-))",Activity,[1],< 15%
CCN1C2CCC1c1c(n(C)c3ccc(S(=O)(=O)c4ccccc4)cc13)C2 (racemic),Ki,[10],91 nM
"Cn1c2c(c3cc(S(=O)(=O)n4ccc5ccccc54)ccc31)C1CCC(C2)N1 (single isomer, unassigned; (+)) [listing 1 of 2 here]",Stability,[5],86%
same,Stability,[6],96%
same,permeability,[9],12 ×10⁻⁶ cm/s
same,Cmax,[11],41 ng/mL
same,Tmax,[12],6 h
"Cn1c2c(c3cc(S(=O)(=O)c4cccc(Cl)c4)ccc31)C1CCC(C2)N1 (single isomer, unassigned; (-)) [listing 1 of 2 here]",Kb,[13],3.5 nM
same,Activity,[1],< 15%
"Cn1c2c(c3cc(S(=O)(=O)c4c[nH]c5ccccc45)ccc31)C1CCC(C2)N1 (single isomer, unassigned; (+)) [listing 2 of 2 here]",Stability,[5],57%
same,Stability,[6],86%
same,permeability,[9],1.05 ×10⁻⁶ cm/s
"Cn1c2c(c3cc(S(=O)(=O)c4csc5ccccc45)ccc31)C1CCC(C2)N1 (single isomer, unassigned; (-)) [listing 1 of 2 here]",Activity,[1],< 15%
Cn1c2c(c3ccc(S(=O)(=O)c4ccccc4)cc31)C1CCC(C2)N1 (racemic),Ki,[10],131 nM
"Cn1c2c(c3cc(S(=O)(=O)c4csc5ccccc45)ccc31)C1CCC(C2)N1 (single isomer, unassigned) [listing 2 of 2 here]",Stability,[5],80%
same,Stability,[6],78%
same,permeability,[9],15.7 ×10⁻⁶ cm/s
"Cn1c2c(c3cc(S(=O)(=O)c4cccc(C(F)(F)F)c4)ccc31)C1CCC(C2)N1 (single isomer, unassigned; (-)) [listing 1 of 2 here]",Activity,[1],< 15%
"Cn1c2c(c3cc(S(=O)(=O)c4cccc(C(F)(F)F)c4)ccc31)C1CCC(C2)N1 (single isomer, unassigned; (-)) [listing 2 of 2 here]",remaining at 1 h,[2],65%
same,Stability,[6],78%
same,Papp A→B,[4],16.5 ×10⁻⁶ cm/s
"Cn1c2c(c3cc(S(=O)(=O)c4c[nH]c5ccccc45)ccc31)C1CCC(C2)N1 (single isomer, unassigned; (-)) [listing 1 of 2 here]",Stability,[5],34%
same,remaining at 1 h,[3],72%
same,permeability,[9],0.41 ×10⁻⁶ cm/s
O=S(=O)(c1ccccc1)c1ccc2[nH]c3c(c2c1)C1CCC(C3)N1 (racemic),Ki,[10],54 nM
"Cn1c2c(c3cc(S(=O)(=O)c4cccc(Cl)c4)ccc31)C1CCC(C2)N1 (single isomer, unassigned; (-)) [listing 2 of 2 here]",remaining at 1 h,[2],63%
same,efflux ratio,[14],6
same,remaining at 1 h,[3],76%
same,Papp A→B,[4],7.49 ×10⁻⁶ cm/s
"Cn1c2c(c3cc(S(=O)(=O)c4ccc5[nH]ccc5c4)ccc31)C1CCC(C2)N1 (single isomer, unassigned; (-)) [listing 2 of 2 here]",Activity,[1],< 15%
"Cn1c2c(c3cc(S(=O)(=O)c4c[nH]c5ccccc45)ccc31)C1CCC(C2)N1 (single isomer, unassigned; (-)) [listing 2 of 2 here]",Activity,[1],< 15%
"Cn1c2c(c3cc(S(=O)(=O)c4csc5ccccc45)ccc31)C1CCC(C2)N1 (single isomer, unassigned; (-)) [listing 2 of 2 here]",remaining at 1 h,[2],67%
same,Stability,[6],52%
same,permeability,[9],0.24 ×10⁻⁶ cm/s
"Cn1c2c(c3cc(S(=O)(=O)n4ccc5ccccc54)ccc31)C1CCC(C2)N1 (single isomer, unassigned; (-)) [listing 2 of 2 here]",Activity,[1],< 15%
"Cn1c2c(c3cc(S(=O)(=O)c4cccc(Cl)c4)ccc31)C1CCC(C2)N1 (single isomer, unassigned; (+)) [listing 2 of 2 here]",Kb,[13],4 nM
same,Activity,[1],< 15%
Cn1c2c(c3cc(S(=O)(=O)c4ccncc4)ccc31)C1CCC(C2)N1 (racemic),Ki,[10],> 10000 nM
Cn1c2c(c3cc(S(=O)(=O)c4cccc(F)c4)ccc31)C1CCC(C2)N1 (racemic),Ki,[10],4.1 nM
"Cn1c2c(c3cc(S(=O)(=O)c4cccc(C(F)(F)F)c4)ccc31)C1CCC(C2)N1 (single isomer, unassigned; (+)) [listing 2 of 2 here]",half-life,[15],10 h
same,bioavailability,[16],91%
same,Activity,[17],74%
same,Stability,[5],79%
same,Cmax,[18],916 ng/mL
same,clearance,[19],5.7 mL/min/kg
same,Activity,[20],78%
same,Kp at 6 h,[21],1.3
same,Activity,[22],84%
same,AUC(0-inf),[23],26700 ng·h/mL
same,Tmax,[24],4 h
same,Activity,[25],48%
same,Stability,[6],100%
same,bioavailability,[26],91%
same,permeability,[9],24.8 ×10⁻⁶ cm/s
same,Activity,[27],60%
same,Vd,[28],4.7 L/kg
same,Cmax,[11],732 ng/mL
same,Tmax,[12],6 h
same,Activity,[29],76%
"Cn1c2c(c3cc(S(=O)(=O)c4ccccc4)ccc31)C1CCC(C2)N1 (single isomer, unassigned; (+))",Activity,[1],< 15%
Cn1ccc(S(=O)(=O)c2ccc3c(c2)c2c(n3C)CC3CCC2N3)n1 (stereo unspecified),Ki,[10],1010 nM
"Cn1c2c(c3cc(S(=O)(=O)n4ccc5ccccc54)ccc31)C1CCC(C2)N1 (single isomer, unassigned; (+)) [listing 2 of 2 here]",Activity,[1],< 15%
"Cn1c2c(c3cc(S(=O)(=O)c4ccc5[nH]ccc5c4)ccc31)C1CCC(C2)N1 (single isomer, unassigned; (+)) [listing 2 of 2 here]",Activity,[1],< 15%
